pPAFAH FP inh: pPAFAH (human) enzyme inhibition; 1.5% of 330,000 active; recombinant pPAFAH, FP-rhodamine probe fluorescence polarization; Q13093; AID 463082; inhibition, % at 3.39 µM;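 active = inhibition above the mean inhibition across the screen plus 3 SD, cut at about 25% in these data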;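 also: inhibitors block binding of the rhodamine activity-based probe so polarization drops; 0% = enzyme with DMSO and 100% = wells lacking pPAFAH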
PAFAH2 inh: PAFAH2 (human) inhibition | inhibition, % at 3.39 µM | recombinant PAFAH2, FP-rhodamine activity probe, fluorescence polarization | 0.99% of 340,000 active;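 active = inhibition above the mean over all tested compounds plus 3 SD, cut at about 30% in these data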;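 also: inhibitors block probe labeling of enzyme so polarization drops; 0% = enzyme with DMSO and 100% = wells lacking PAFAH2 protein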
PAFAH1B2 inh: inhibitors of human PAFAH1B2 | inhibition, % at 3.39 µM | recombinant PAFAH1B2, FP-rhodamine activity probe, fluorescence polarization | 1.2% of 340,000 active | P68402 | AID 492953;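 active = inhibition above the mean of all tested compounds plus 3 SD, cut at about 24% in these data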;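 also: 0% = enzyme with DMSO and 100% = wells lacking PAFAH1B2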
Target sequence (P68402 whole entry, looked up): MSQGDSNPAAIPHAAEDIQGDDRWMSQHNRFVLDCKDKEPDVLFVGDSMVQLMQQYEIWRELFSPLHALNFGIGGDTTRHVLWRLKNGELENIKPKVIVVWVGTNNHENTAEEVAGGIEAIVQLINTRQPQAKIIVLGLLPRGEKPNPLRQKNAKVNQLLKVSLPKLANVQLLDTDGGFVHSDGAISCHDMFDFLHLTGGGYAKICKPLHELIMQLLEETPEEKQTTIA
VIM-2 inh: blocks Pseudomonas aeruginosa VIM-2 metallo-beta-lactamase; purified VIM-2, nitrocefin hydrolysis, epi-absorbance fluorescence; inhibition, % at 5.6 µM; 0.89% of 290,000 active; AID 1527;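 active = inhibition above the mean of all tested compounds plus 3 SD, cutoff set per screening run, cut at about 7.5% in these data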;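 also: red hydrolysis product quenches plate fluorescence so inhibitors raise well fluorescence; 0% = enzyme with DMSO and 100% = DMSO without enzyme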
IMP-1 inh: inhibitors of Pseudomonas aeruginosa IMP-1 metallo-beta-lactamase. purified IMP-1, nitrocefin hydrolysis, epi-absorbance fluorescence. inhibition, % at 5.6 µM. 0.45% of 290,000 active. AID 1556;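 active = inhibition above the mean plus 3 SD of all compounds in the same screening run, cut at about 4.5% in these data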;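 also: 0% = IMP-1 with DMSO and 100% = DMSO wells lacking enzyme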
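System: purified IMP-1; amount: IMP-1 0.2 nM before substrate addition; compound: single dose, 5.6 µM; times: 25 °C, 15 min preincubation, 25 min reaction; signal: Epi-absorbance via hydrolysed-nitrocefin quenching of white-plate fluorescence, 480/530 nm, EDTA stop; benchmarks: DMSO with and without IMP-1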
PAFAH1B3 FP inh: inhibitors of human PAFAH1B3; AID 492972; 0.28% of 340,000 active; Q15102; recombinant PAFAH1B3, FP-rhodamine probe, fluorescence polarization; inhibition, % at 3.39 µM;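 active = inhibition above the screen-wide average of all tested compounds plus 3 SD, cut at about 25% in these data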;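 also: 0% = enzyme with DMSO only and 100% = wells lacking PAFAH1B3 protein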
Target sequence (Q15102 whole entry, looked up): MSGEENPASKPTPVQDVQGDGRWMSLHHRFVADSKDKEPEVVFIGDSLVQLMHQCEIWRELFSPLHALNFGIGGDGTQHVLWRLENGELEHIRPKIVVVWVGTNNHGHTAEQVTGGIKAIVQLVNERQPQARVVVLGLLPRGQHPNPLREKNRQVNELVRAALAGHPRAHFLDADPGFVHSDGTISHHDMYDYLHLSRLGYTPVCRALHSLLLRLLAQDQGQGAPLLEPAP
pPAFAH confirm: pPAFAH (human) inhibition, confirmed | shares compounds with pPAFAH FP inh | recombinant pPAFAH, FP-Rh probe fluorescence polarization | inhibition, % at 3.39 µM | 72% of 2,300 active | AID 463230;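 active = mean inhibition of the triplicate above the hit cutoff set for the earlier primary screen, cut at about 25% in these data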;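 also: 0% = enzyme with DMSO and 100% = wells lacking pPAFAH enzyme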
* = called active by the depositor; x = no result given. Sampled rows, rich in hits. Any-hit rate of the full collection: about 3.6%.

SMILES | pPAFAH FP inh | PAFAH2 inh | PAFAH1B2 inh | VIM-2 inh | IMP-1 inh | PAFAH1B3 FP inh | pPAFAH confirm
O=C(Oc1ccc(-c2ccccc2)cc1)N1CCCCC1 | 44* | 0 | 6 | -1 | -1 | 3 | 81*
Nc1ccc2c(c1)C/C(=C/c1ccco1)C2=O | 84* | 9 | -8 | -1 | 0 | 7 | 6
Cc1ccc(-c2ccccc2NC(=O)CS(=O)CC(=O)Nc2ccc(C)c(Cl)c2)o1 (configuration not stated) | 85* | 3 | 22 | 2 | 0 | 4 | 8
CNc1ccc(S(=O)(=O)NCC(=O)OC(C)C(=O)N(C)Cc2ccccc2)cc1[N+](=O)[O-] (configuration not stated) | 3 | -3 | 8 | x | x | 4 | x
O=C(O)c1cccc(Nc2ccnc(Nc3cccc(C(=O)O)c3)n2)c1 | 5 | -5 | 2 | -3 | -3 | 3 | x
CN(C)CCCN1C(=O)c2cc3ccccc3cc2C1=O | 6 | 3 | 6 | 1 | -1 | 6 | x
O=S(=O)(c1cc(O)ccc1O)c1cccc2c(S(=O)(=O)c3cc(O)ccc3O)cccc12 | 41* | 15 | 23 | x | x | 22 | 29*
COc1cc2cc(Oc3ccc4ccc(=O)oc4c3)c(=O)oc2cc1OC1OC(COC(=O)CC(C)(O)CC(=O)O)C(O)C(O)C1O (configuration not stated) | 7 | 10 | 0 | -2 | -1 | 14 | x
O=C(c1cc(Cl)ccc1F)N1CCCC(Nc2ccc3c(c2)OCCO3)C1 (configuration not stated) | 7 | 2 | 2 | 0 | -2 | 3 | x
CCCCCCCCCCCCN1[C@@H](CC(=O)O)c2cc(C(F)(F)F)ccc2S1(=O)=O | 44* | 11 | 23 | x | x | 3 | 41*
CN(C)/C=C/C(=O)/C=C/c1ccc(Cl)cc1Cl | 38* | 9 | 5 | -1 | -2 | 4 | 4
CCOC(=O)Cn1c(=O)oc2cc(S(=O)(=O)Nc3ccc(N(CC)CC)cc3C)ccc21 | 55* | 2 | 5 | -2 | -3 | -2 | 53*
Cc1nc(S/C(=C/c2ccc(-c3cc(Cl)ccc3C)o2)C(=O)O)n[nH]1 | 47* | 28 | 13 | -2 | -1 | 25 | 56*
C=CCOc1c(Br)cc(/C=C2\SC(=Nc3ccccc3)NC2=O)cc1OC | x | -6 | -5 | -3 | -3 | 8 | x
CC(C)(C)[C@@H]1CCC(=O)N(CC[C@H](Sc2ccc(Br)cc2)c2ccccc2)CC1 | -6 | -2 | 8 | x | x | 4 | x
CC1=NN(c2cccc(C(=O)O)c2)C(=O)/C1=C\C=C\c1ccco1 | 45* | 48* | 10 | -1 | -5 | 13 | 32*
CCN(CC)c1nc(N)c2c(N)n(-c3ccccc3C)c(=S)c(C#N)c2c1C#N | 47* | 43* | 25* | 3 | -3 | 12 | 31*
Cc1ccc[n+](C2C(c3ccc([N+](=O)[O-])cc3)C(C#N)=C([S-])NC2(O)C2CC2)c1 (configuration not stated) | 8 | 2 | 2 | -2 | -3 | -1 | x
COc1ccc(NS(=O)(=O)c2cccc(C(=O)NN=Cc3cc(Br)c(O)c(Br)c3)c2)cc1 | 61* | 28 | 10 | x | x | 8 | 69*
N=C1/C(=C\c2ccc(-c3cccc(Cl)c3)o2)C(=O)N=C2SC=C(c3ccccc3)N12 | 43* | -15 | 3 | -1 | 2 | 2 | 40*
O=P1(O)Cc2ccccc2-c2ccccc21 | x | 0 | 0 | x | x | 11 | x
Cc1ccc2oc(C(=O)N3CCN(Cc4nccn4C)CC3)c(C)c2c1 | 4 | 6 | 1 | 3 | -2 | 11 | x
Cc1ccccc1-c1n[nH]c(=S)n1/N=C/C=C/c1ccco1 | 45* | 7 | 4 | -1 | -1 | 5 | 9
CC(=O)c1cccc(NC(=O)COC(=O)c2ccccn2)c1 | 4 | -4 | -1 | -5 | -2 | -4 | x
CC(C)=CCC/C(C)=C/CNC(=O)C[C@H]1C[C@H](C(=O)N2CCOCC2)[C@@]2(CCC3CCCC3)c3[nH]c4cc(CCC(=O)N(C)C)ccc4c3CCN2C1=O | 39* | 2 | 6 | x | x | 7 | 27*
CC(C)Oc1ccc(CNCCC2(C(C)C)CCOC(C)(C)C2)cc1 (configuration not stated) | 57* | -7 | 1 | -1 | -7 | 2 | 5
COc1ccc(Br)cc1CNc1ccc(O)cc1 | 37* | 0 | 6 | -3 | -5 | 13 | 10
